In ChEMBL document CHEMBL5126600, “Discovery of the First-in-Class G9a/GLP Covalent Inhibitors” (J Med Chem, 2022):

Assays:
[1] = target: T1, Histone-lysine N-methyltransferase EHMT2 (Homo sapiens) (UniProt Q96KQ7); assay: Inhibition of human G9a (913 to 1193 residues) assessed as covalent modification by measuring G9a adduct formation at 50 uM incubated for 1 hr by mass spectrometry relative to control
T1 sequence (whole entry): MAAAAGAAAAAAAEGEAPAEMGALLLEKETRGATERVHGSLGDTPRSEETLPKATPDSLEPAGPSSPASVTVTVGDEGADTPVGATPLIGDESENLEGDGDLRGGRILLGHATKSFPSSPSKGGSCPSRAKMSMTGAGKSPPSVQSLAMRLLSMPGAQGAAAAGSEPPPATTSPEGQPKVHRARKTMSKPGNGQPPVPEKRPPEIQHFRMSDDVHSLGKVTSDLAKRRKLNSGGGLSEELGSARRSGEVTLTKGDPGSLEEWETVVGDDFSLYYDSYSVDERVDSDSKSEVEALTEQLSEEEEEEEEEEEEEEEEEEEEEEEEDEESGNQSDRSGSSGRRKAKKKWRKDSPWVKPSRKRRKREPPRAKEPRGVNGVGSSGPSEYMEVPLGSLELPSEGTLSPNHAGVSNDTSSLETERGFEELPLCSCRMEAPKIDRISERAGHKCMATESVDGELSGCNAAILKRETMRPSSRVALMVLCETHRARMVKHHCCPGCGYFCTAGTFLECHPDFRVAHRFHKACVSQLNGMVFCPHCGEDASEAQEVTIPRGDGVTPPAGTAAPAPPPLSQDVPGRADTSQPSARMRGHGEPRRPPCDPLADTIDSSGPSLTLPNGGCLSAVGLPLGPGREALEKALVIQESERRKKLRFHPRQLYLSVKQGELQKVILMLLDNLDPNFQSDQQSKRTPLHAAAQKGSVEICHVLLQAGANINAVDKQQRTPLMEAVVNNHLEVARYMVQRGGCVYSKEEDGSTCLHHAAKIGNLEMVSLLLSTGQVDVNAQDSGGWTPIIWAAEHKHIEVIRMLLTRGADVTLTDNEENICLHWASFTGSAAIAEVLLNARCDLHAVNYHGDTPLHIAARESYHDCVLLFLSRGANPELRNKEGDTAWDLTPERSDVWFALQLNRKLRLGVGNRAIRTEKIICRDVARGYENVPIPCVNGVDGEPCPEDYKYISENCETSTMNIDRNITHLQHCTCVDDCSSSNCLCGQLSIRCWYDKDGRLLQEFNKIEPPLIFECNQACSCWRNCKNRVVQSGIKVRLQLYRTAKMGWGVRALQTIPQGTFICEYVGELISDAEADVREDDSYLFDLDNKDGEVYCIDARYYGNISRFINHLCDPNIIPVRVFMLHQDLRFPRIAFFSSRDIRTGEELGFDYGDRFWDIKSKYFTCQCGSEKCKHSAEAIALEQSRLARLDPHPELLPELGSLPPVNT
Method in brief: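 Purified G9a or GLP catalytic domain (5 μM) in 50 mM Tris-HCl pH 7.5, 150 mM NaCl incubated with 50 μM compound or DMSO at room temperature (1 h, or 30 and 60 min in time course); intact mass by ESI LC/MS-TOF; adduct % = adduct/(protein + adduct) × 100.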

[2] = target: T2, Histone-lysine N-methyltransferase EHMT1 (Homo sapiens, UniProt Q9H9B1); assay: Inhibition of human GLP (982 to 1266 residues) using H3 peptide substrate preincubated for 5 mins followed by SAM addition measured after 10 mins by SAHH-coupled biochemical assay
T2 sequence (Q9H9B1 whole entry): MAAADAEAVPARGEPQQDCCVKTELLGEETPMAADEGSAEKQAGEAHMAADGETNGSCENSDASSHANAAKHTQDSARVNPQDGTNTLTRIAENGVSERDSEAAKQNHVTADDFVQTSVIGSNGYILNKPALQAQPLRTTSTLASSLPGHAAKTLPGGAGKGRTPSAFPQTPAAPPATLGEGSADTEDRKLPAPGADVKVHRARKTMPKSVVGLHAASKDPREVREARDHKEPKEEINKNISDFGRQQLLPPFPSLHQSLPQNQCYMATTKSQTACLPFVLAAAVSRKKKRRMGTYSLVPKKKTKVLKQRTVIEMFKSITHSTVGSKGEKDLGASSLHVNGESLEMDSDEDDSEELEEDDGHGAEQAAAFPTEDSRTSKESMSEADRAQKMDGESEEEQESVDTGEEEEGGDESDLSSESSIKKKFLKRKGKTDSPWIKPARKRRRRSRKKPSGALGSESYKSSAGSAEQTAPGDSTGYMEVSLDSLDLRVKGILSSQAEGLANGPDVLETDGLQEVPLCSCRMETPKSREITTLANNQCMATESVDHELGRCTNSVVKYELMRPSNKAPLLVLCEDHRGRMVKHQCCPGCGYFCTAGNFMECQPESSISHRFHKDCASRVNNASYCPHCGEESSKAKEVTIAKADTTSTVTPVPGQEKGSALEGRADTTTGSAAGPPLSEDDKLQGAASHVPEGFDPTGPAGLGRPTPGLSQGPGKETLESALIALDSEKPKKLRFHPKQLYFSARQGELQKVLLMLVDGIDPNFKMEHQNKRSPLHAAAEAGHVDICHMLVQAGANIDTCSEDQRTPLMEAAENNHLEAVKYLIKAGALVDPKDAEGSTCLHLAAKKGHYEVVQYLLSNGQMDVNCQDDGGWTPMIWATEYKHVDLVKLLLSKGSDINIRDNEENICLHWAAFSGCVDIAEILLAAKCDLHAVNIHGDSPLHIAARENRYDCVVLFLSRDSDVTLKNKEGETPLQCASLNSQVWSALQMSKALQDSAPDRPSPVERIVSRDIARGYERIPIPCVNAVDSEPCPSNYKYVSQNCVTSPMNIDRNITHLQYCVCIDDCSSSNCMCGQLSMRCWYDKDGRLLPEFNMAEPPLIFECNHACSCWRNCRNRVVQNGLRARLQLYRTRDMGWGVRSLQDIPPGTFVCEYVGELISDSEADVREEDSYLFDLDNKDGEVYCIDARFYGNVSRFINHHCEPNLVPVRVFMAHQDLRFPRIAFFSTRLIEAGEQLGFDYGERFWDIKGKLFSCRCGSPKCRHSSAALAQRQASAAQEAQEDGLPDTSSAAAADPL

[3] = target: T3, Histone-lysine N-methyltransferase EHMT2 (Homo sapiens, UniProt Q96KQ7); assay: Inhibition of human G9a (913 to 1193 residues) using H3 peptide substrate preincubated for 5 mins followed by SAM addition measured after 10 mins by SAHH-coupled biochemical assay
T3 sequence (Q96KQ7 whole entry): T1 sequence (whole entry)

[4] = target: T2, Histone-lysine N-methyltransferase EHMT1; assay: Binding affinity to human GLP (982 to 1266 residues) assessed as dissociation constant measured after 1 hr by isothermal titration calorimetry method
Method in brief: (§1)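 ITC at 25 °C in 50 mM Tris-HCl pH 7.5, 150 mM NaCl, 1% DMSO; 500 μM compound in syringe titrated into 50 μM G9a or GLP catalytic domain in cell (initial 0.4 μL injection then 13 injections), stirring 750 rpm; run time about 50 min; single binding site fit; mean ± SD of two independent measurements.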

[5] = target: T3, Histone-lysine N-methyltransferase EHMT2; assay: Binding affinity to human G9a (913 to 1193 residues) assessed as dissociation constant measured after 1 hr by isothermal titration calorimetry method; method in brief: as §1

inhibition [1]	IC50 [2]	IC50 [3]	Kd [4]	Kd [5]	Compound
40%	–	–	–	–	C=CC(=O)Nc1nc(NC2CCN(C(C)C)CC2)c2cc(OC)c(OCCCN3CCCC3)cc2n1
–	151 nM	211 nM	16 nM	48 nM	CCC(=O)Nc1cc(NC2CCN(C(C)C)CC2)c2cc(OC)c(OCCCN3CCCC3)cc2n1
